ChEMBL document CHEMBL5724801, “EUbOPEN Chemogenomics Library - Multiplex” (2024)
Several values for one entry are separate records, joined by “and”; a condition that tells them apart may be missing. Identical values can stand only once.

Test system: Fibroblast
Assay: Multiplex assay against human fibroblast
Type: toxicity, cell-based
Summary of the method: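 Hoechst33342, BioTracker Green Microtubule Cytoskeleton Dye, MitoTracker Red and Annexin V Alexa Fluor 680 were added to live cells at seeding, and imaging on a CQ1 microscope at 37°C and 5% CO2 followed compound addition. Gating by CellPathfinder machine learning separated cells into Hoechst high-intensity objects or normal cells, then normal cells into healthy, pyknosed or fragmented nuclei, then pyknosed cells into mitotic or apoptotic. Per cents of healthy-nucleus cells are reported for the tubulin, mitochondrial-mass and membrane-permeability phenotypes.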

[1] = 12 h, 1 µM, compound concentration 1 uM
[2] = 12 h, 10 µM, compound concentration 10 uM
[3] = 24 h, 1 µM, compound concentration 1 uM
[4] = 24 h, 10 µM, compound concentration 10 uM
[5] = 48 h, 1 µM, compound concentration 1 uM
[6] = 48 h, 10 µM, compound concentration 10 uM

Structure (SMILES): O=c1nc2[nH]c3ccccc3nc-2c(=O)[nH]1 [ALLOXAZINE]
- Population Apoptotic (%) [1]: 56% and 37%
- Population Fragmented Nuclei (%) [1]: 16% and 26%
- Population Healthy Nuclei (%) [1]: 67% and 50%
- Population Hoechst High Intensity Objects (%) [1]: 5% and 3%
- Population Membrane Permeable-Phenotype (%) [1]: 0% and 6%
- Population Mitochondria Different-Phenotype (%) [1]: 2% and 3%
- Population Mitotic Cells (%) [1]: 43% and 62%
- Population Normal (%) [1]: 94% and 96%
- Population Pyknosed Nuclei (%) [1]: 16% and 23%
- Population Tubulin-Different-Phenotype (%) [1]: 23% and 33%
- Total Cell Count [1]: 193 and 131
- Population Apoptotic (%) [2]: 33% and 41%
- Population Fragmented Nuclei (%) [2]: 23% and 41%
- Population Healthy Nuclei (%) [2]: 60% and 38%
- Population Hoechst High Intensity Objects (%) [2]: 4% and 1%
- Population Membrane Permeable-Phenotype (%) [2]: 3%
- Population Mitochondria Different-Phenotype (%) [2]: 5% and 15%
- Population Mitotic Cells (%) [2]: 66% and 58%
- Population Normal (%) [2]: 95% and 98%
- Population Pyknosed Nuclei (%) [2]: 15% and 20%
- Population Tubulin-Different-Phenotype (%) [2]: 23% and 57%
- Total Cell Count [2]: 158 and 86
- Population Apoptotic (%) [3]: 52% and 36%
- Population Fragmented Nuclei (%) [3]: 17% and 31%
- Population Healthy Nuclei (%) [3]: 69% and 41%
- Population Hoechst High Intensity Objects (%) [3]: 3% and 4%
- Population Membrane Permeable-Phenotype (%) [3]: 0% and 2%
- Population Mitochondria Different-Phenotype (%) [3]: 2% and 0%
- Population Mitotic Cells (%) [3]: 47% and 63%
- Population Normal (%) [3]: 96% and 95%
- Population Pyknosed Nuclei (%) [3]: 12% and 27%
- Population Tubulin-Different-Phenotype (%) [3]: 21% and 31%
- Total Cell Count [3]: 190 and 114
- Population Apoptotic (%) [4]: 47% and 64%
- Population Fragmented Nuclei (%) [4]: 19% and 45%
- Population Healthy Nuclei (%) [4]: 64% and 32%
- Population Hoechst High Intensity Objects (%) [4]: 3%
- Population Membrane Permeable-Phenotype (%) [4]: 0%
- Population Mitochondria Different-Phenotype (%) [4]: 2% and 7%
- Population Mitotic Cells (%) [4]: 52% and 35%
- Population Normal (%) [4]: 96%
- Population Pyknosed Nuclei (%) [4]: 15% and 21%
- Population Tubulin-Different-Phenotype (%) [4]: 22% and 50%
- Total Cell Count [4]: 153 and 82
- Population Apoptotic (%) [5]: 71% and 39%
- Population Fragmented Nuclei (%) [5]: 14% and 30%
- Population Healthy Nuclei (%) [5]: 72% and 48%
- Population Hoechst High Intensity Objects (%) [5]: 9% and 3%
- Population Membrane Permeable-Phenotype (%) [5]: 0% and 9%
- Population Mitochondria Different-Phenotype (%) [5]: 1%
- Population Mitotic Cells (%) [5]: 28% and 60%
- Population Normal (%) [5]: 90% and 96%
- Population Pyknosed Nuclei (%) [5]: 13% and 20%
- Population Tubulin-Different-Phenotype (%) [5]: 23% and 56%
- Total Cell Count [5]: 178 and 114
- Population Apoptotic (%) [6]: 55% and 45%
- Population Fragmented Nuclei (%) [6]: 26% and 49%
- Population Healthy Nuclei (%) [6]: 61% and 36%
- Population Hoechst High Intensity Objects (%) [6]: 6% and 2%
- Population Membrane Permeable-Phenotype (%) [6]: 2% and 3%
- Population Mitotic Cells (%) [6]: 44% and 54%
- Population Normal (%) [6]: 93% and 97%
- Population Pyknosed Nuclei (%) [6]: 11% and 13%
- Population Tubulin-Different-Phenotype (%) [6]: 29% and 51%
- Total Cell Count [6]: 164 and 81

Structure (SMILES): Cc1cc(=O)n(C)c2cc(N3C(=O)CC[C@H](NS(=O)(=O)CC(C)C)[C@H]3c3ccc(Cl)cc3)ccc12
- Population Apoptotic (%) [1]: 31% and 38%
- Population Fragmented Nuclei (%) [1]: 16% and 20%
- Population Healthy Nuclei (%) [1]: 56% and 38%
- Population Hoechst High Intensity Objects (%) [1]: 2% and 10%
- Population Membrane Permeable-Phenotype (%) [1]: 0% and 8%
- Population Mitochondria Different-Phenotype (%) [1]: 4%
- Population Mitotic Cells (%) [1]: 68% and 62%
- Population Normal (%) [1]: 97% and 89%
- Population Pyknosed Nuclei (%) [1]: 26% and 40%
- Population Tubulin-Different-Phenotype (%) [1]: 34% and 61%
- Total Cell Count [1]: 135 and 137
- Population Apoptotic (%) [2]: 41% and 18%
- Population Fragmented Nuclei (%) [2]: 11% and 26%
- Population Healthy Nuclei (%) [2]: 40% and 31%
- Population Hoechst High Intensity Objects (%) [2]: 3% and 11%
- Population Membrane Permeable-Phenotype (%) [2]: 1% and 8%
- Population Mitochondria Different-Phenotype (%) [2]: 8%
- Population Mitotic Cells (%) [2]: 58% and 82%
- Population Normal (%) [2]: 96% and 88%
- Population Pyknosed Nuclei (%) [2]: 48% and 42%
- Population Tubulin-Different-Phenotype (%) [2]: 86% and 94%
- Total Cell Count [2]: 149 and 133
- Population Apoptotic (%) [3]: 34% and 50%
- Population Fragmented Nuclei (%) [3]: 18% and 26%
- Population Healthy Nuclei (%) [3]: 62% and 44%
- Population Hoechst High Intensity Objects (%) [3]: 2% and 10%
- Population Mitochondria Different-Phenotype (%) [3]: 4% and 5%
- Population Mitotic Cells (%) [3]: 65% and 50%
- Population Normal (%) [3]: 97% and 89%
- Population Pyknosed Nuclei (%) [3]: 18% and 29%
- Population Tubulin-Different-Phenotype (%) [3]: 24% and 70%
- Total Cell Count [3]: 140 and 128
- Population Apoptotic (%) [4]: 43% and 42%
- Population Fragmented Nuclei (%) [4]: 14% and 28%
- Population Healthy Nuclei (%) [4]: 46% and 26%
- Population Hoechst High Intensity Objects (%) [4]: 10% and 8%
- Population Membrane Permeable-Phenotype (%) [4]: 0% and 17%
- Population Mitochondria Different-Phenotype (%) [4]: 19% and 8%
- Population Mitotic Cells (%) [4]: 56% and 57%
- Population Normal (%) [4]: 90% and 91%
- Population Pyknosed Nuclei (%) [4]: 39% and 45%
- Population Tubulin-Different-Phenotype (%) [4]: 88% and 85%
- Total Cell Count [4]: 150 and 143
- Population Apoptotic (%) [5]: 48% and 46%
- Population Fragmented Nuclei (%) [5]: 27% and 35%
- Population Healthy Nuclei (%) [5]: 54%
- Population Hoechst High Intensity Objects (%) [5]: 2% and 7%
- Population Membrane Permeable-Phenotype (%) [5]: 1% and 8%
- Population Mitochondria Different-Phenotype (%) [5]: 2% and 8%
- Population Mitotic Cells (%) [5]: 52% and 53%
- Population Normal (%) [5]: 97% and 92%
- Population Pyknosed Nuclei (%) [5]: 18% and 9%
- Population Tubulin-Different-Phenotype (%) [5]: 27% and 73%
- Total Cell Count [5]: 141 and 142
- Population Apoptotic (%) [6]: 61% and 54%
- Population Fragmented Nuclei (%) [6]: 23% and 34%
- Population Healthy Nuclei (%) [6]: 38% and 37%
- Population Hoechst High Intensity Objects (%) [6]: 15% and 10%
- Population Membrane Permeable-Phenotype (%) [6]: 0% and 25%
- Population Mitochondria Different-Phenotype (%) [6]: 24% and 8%
- Population Mitotic Cells (%) [6]: 38% and 45%
- Population Normal (%) [6]: 84% and 89%
- Population Pyknosed Nuclei (%) [6]: 37% and 27%
- Population Tubulin-Different-Phenotype (%) [6]: 92% and 87%
- Total Cell Count [6]: 153 and 141

Structure (SMILES): Cn1cc(C(=O)OCC2CCN(CCNS(C)(=O)=O)CC2)c2ccccc21
- Population Apoptotic (%) [1]: 44% and 33%
- Population Fragmented Nuclei (%) [1]: 13% and 21%
- Population Healthy Nuclei (%) [1]: 71% and 46%
- Population Hoechst High Intensity Objects (%) [1]: 1% and 4%
- Population Membrane Permeable-Phenotype (%) [1]: 0% and 9%
- Population Mitochondria Different-Phenotype (%) [1]: 3% and 1%
- Population Mitotic Cells (%) [1]: 55% and 66%
- Population Normal (%) [1]: 98% and 95%
- Population Pyknosed Nuclei (%) [1]: 14% and 32%
- Population Tubulin-Different-Phenotype (%) [1]: 23% and 37%
- Total Cell Count [1]: 202 and 164
- Population Apoptotic (%) [2]: 48% and 25%
- Population Fragmented Nuclei (%) [2]: 29% and 32%
- Population Healthy Nuclei (%) [2]: 55% and 51%
- Population Hoechst High Intensity Objects (%) [2]: 3% and 5%
- Population Membrane Permeable-Phenotype (%) [2]: 0% and 5%
- Population Mitochondria Different-Phenotype (%) [2]: 9% and 7%
- Population Mitotic Cells (%) [2]: 51% and 75%
- Population Normal (%) [2]: 96% and 94%
- Population Pyknosed Nuclei (%) [2]: 14% and 16%
- Population Tubulin-Different-Phenotype (%) [2]: 41% and 47%
- Total Cell Count [2]: 207 and 184
- Population Apoptotic (%) [3]: 31% and 30%
- Population Fragmented Nuclei (%) [3]: 13% and 25%
- Population Healthy Nuclei (%) [3]: 74% and 47%
- Population Hoechst High Intensity Objects (%) [3]: 5% and 2%
- Population Membrane Permeable-Phenotype (%) [3]: 0% and 7%
- Population Mitochondria Different-Phenotype (%) [3]: 0% and 6%
- Population Mitotic Cells (%) [3]: 68% and 69%
- Population Normal (%) [3]: 94% and 97%
- Population Pyknosed Nuclei (%) [3]: 11% and 26%
- Population Tubulin-Different-Phenotype (%) [3]: 23% and 48%
- Total Cell Count [3]: 201 and 168
- Population Apoptotic (%) [4]: 80% and 41%
- Population Fragmented Nuclei (%) [4]: 33% and 40%
- Population Healthy Nuclei (%) [4]: 53% and 43%
- Population Hoechst High Intensity Objects (%) [4]: 5% and 4%
- Population Membrane Permeable-Phenotype (%) [4]: 0% and 3%
- Population Mitochondria Different-Phenotype (%) [4]: 3% and 5%
- Population Mitotic Cells (%) [4]: 20% and 58%
- Population Normal (%) [4]: 94% and 95%
- Population Pyknosed Nuclei (%) [4]: 13% and 16%
- Population Tubulin-Different-Phenotype (%) [4]: 42% and 52%
- Total Cell Count [4]: 201 and 188
- Population Apoptotic (%) [5]: 54% and 52%
- Population Fragmented Nuclei (%) [5]: 14% and 33%
- Population Healthy Nuclei (%) [5]: 72% and 54%
- Population Hoechst High Intensity Objects (%) [5]: 5% and 4%
- Population Membrane Permeable-Phenotype (%) [5]: 0% and 5%
- Population Mitochondria Different-Phenotype (%) [5]: 1% and 2%
- Population Mitotic Cells (%) [5]: 45% and 47%
- Population Normal (%) [5]: 94% and 95%
- Population Pyknosed Nuclei (%) [5]: 12%
- Population Tubulin-Different-Phenotype (%) [5]: 23% and 43%
- Total Cell Count [5]: 197 and 177
- Population Apoptotic (%) [6]: 68% and 50%
- Population Fragmented Nuclei (%) [6]: 28% and 40%
- Population Healthy Nuclei (%) [6]: 58% and 46%
- Population Hoechst High Intensity Objects (%) [6]: 9% and 6%
- Population Membrane Permeable-Phenotype (%) [6]: 0% and 2%
- Population Mitochondria Different-Phenotype (%) [6]: 9% and 8%
- Population Mitotic Cells (%) [6]: 32% and 50%
- Population Normal (%) [6]: 90% and 93%
- Population Pyknosed Nuclei (%) [6]: 13% and 12%
- Population Tubulin-Different-Phenotype (%) [6]: 49% and 60%
- Total Cell Count [6]: 199 and 190
